A selection: hits, their analogues and other compounds. The true share with any hit is near 1.6%.
TPT1 inh = C. albicans TPT1 enzyme inhibition | recombinant caTPT1, FP RNA substrate dephosphorylation | inhibition, % at 5 µM | 300,000 compounds, 0.81% hits;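 active = inhibition above the mean of all tested compounds plus 3 SD, set per screening campaign, cut at about 24% in these data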;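 note: plate controls were DMSO alone for no effect and ferristatin control at 100 nM for full effect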
CSN inh = blocks human CSN-mediated cullin deneddylation; 360,000 compounds, 0.38% hits; inhibition, % at 12.5 µM; Q92905; Purified CSN, SCF-Nedd8-OG deneddylation, fluorescence polarization;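 active = pattern-corrected inhibition above about 35%, with an unprinted fluorescence ratio check between 0.5 and 1.5, limit read from the data, passing the limit was not always enough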;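 note: 0% = enzyme with substrate and 100% = substrate without enzyme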
Target sequence (Q92905 whole entry, looked up, one chain of several): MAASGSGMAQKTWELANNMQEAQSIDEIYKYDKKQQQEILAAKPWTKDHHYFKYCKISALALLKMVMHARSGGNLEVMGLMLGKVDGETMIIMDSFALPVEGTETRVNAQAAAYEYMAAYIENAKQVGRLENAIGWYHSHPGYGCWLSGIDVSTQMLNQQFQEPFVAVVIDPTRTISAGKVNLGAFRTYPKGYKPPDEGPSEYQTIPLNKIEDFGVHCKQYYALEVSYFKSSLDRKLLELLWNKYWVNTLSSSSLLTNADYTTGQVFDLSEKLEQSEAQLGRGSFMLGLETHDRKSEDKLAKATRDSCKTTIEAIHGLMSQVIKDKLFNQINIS
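Test system: Human Csn5 produced in HEK293T cells | Compound: 12.5 µM single point | Times: 90 min, room temperature | Signal: Fluorescence polarization readout | Read-out basis: % inhibition of substrate cleavage by Csn5 | Controls: no-enzyme wells high, enzyme-with-substrate wells low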
HNF4A DNA FP = change in binding of human HNF4 alpha to DNA. 360,000 compounds, 0.3% hits. AID 1224865. HNF4a-FITC DNA binding, fluorescence polarization, 1 h. activity change, % at 10 µM. P41235; in the data active = activity change above about 30%, passing the limit was not always enough
SENP1 inh = SENP1 (human) catalytic domain inhibition; recombinant SENP1 catalytic domain, CyPet-SUMO1-YPet FRET cleavage; 360,000 compounds, 0.21% hits; inhibition, % at 10 µM; AID 624204; Q9P0U3;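 active = inhibition at least 30% at 10 µM, raw YFP signal under a set limit, fluorescence ratio 0.5 to 1.5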;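 note: 0% = enzyme with DMSO and 100% = no enzyme wells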
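Test system: human SENP1 catalytic domain; medium: Tris pH 8 buffer plus EDTA, NaCl, BME, BSA, NP40, catalase; incubation: 50 min reaction at room temperature; technique: FRET, CFP and YFP emission; controls: no-enzyme low control and enzyme-plus-DMSO high control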
Rpn11 inh = Rpn11 (human) deubiquitinase inhibition; 360,000 compounds, 0.59% hits; O00487; human 26S proteasome, Ub4-pepOG fluorescence polarization; 20S core pre-blocked with epoxomicin; inhibition, % at 20 µM; AID 588493;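 active = inhibition at 20 µM, scaled to each plate's controls, above about 33%, limit read from the data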
caTPT1 confirm = TPT1 (C. albicans) inhibition, confirmation; shares compounds with TPT1 inh; recombinant caTPT1, fluorescence polarization, RNase T1 coupled; inhibition, % at 5 µM; 2,400 compounds, 74% hits;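 active = inhibition above the primary screen limit, the mean inhibition of all tested compounds plus 3 SD, cut at about 25% in these data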
RNase T1 counter = RNase T1 inhibition in TPT1 counter-screen | shares compounds with TPT1 inh | RNase T1 cleavage, fluorescence polarization, 1536-well | inhibition, % at 5 µM | 2,400 compounds, 83% hits;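 active = inhibition above the solvent-only control well mean plus 3 SD, limit set per screening run, cut at about 23% in these data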;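 note: plate controls were DMSO wells with enzyme for no effect and wells without RNase T1 for full effect; inhibitors block cleavage so intact labeled substrate keeps polarization high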
Target sequence (P00651 whole entry, looked up): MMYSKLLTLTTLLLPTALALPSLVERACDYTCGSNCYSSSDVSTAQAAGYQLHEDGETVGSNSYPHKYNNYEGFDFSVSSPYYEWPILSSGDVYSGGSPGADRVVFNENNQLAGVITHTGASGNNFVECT
* marks the source's active call; other numbers are inactive results; / = no result given.

SMILES	TPT1 inh	CSN inh	HNF4A DNA FP	SENP1 inh	Rpn11 inh	caTPT1 confirm	RNase T1 counter
Nc1ccn([C@@H]2O[C@H](CNCc3cnc(N4CCOCC4)s3)[C@@H](O)[C@H]2O)c(=O)n1	/	-1	2	-2	0	/	/
COC1=CC(C)C2CC3OC(=O)CC4C(C)=C(OC)C(=O)C(C2(C)C1=O)C34C (centres undefined)	/	0	4	-3	3	/	/
COc1ccc(C2(OC)Oc3cc(OC)ccc3C(=O)C2(O)OC)cc1 (centres undefined)	/	-4	1	2	-6	/	/
COc1ccc(NC(=O)NNC(=O)c2ccccc2-n2cccc2)cc1OC	-1	3	2	1	15	/	/
N#CC1=C(N)SC(N)=C(C#N)C1c1ccc(C(F)(F)F)cc1	20	/	/	/	/	/	/
CC(C)CN(C(=O)CSc1nnnn1-c1ccccc1)c1c(N)n(CC(C)C)c(=O)[nH]c1=O	-12	-4	-5	-4	-9	/	/
CCN1C(=S)SC(=O)C1=C1C=C(C)N(CCO)C(C)=C1	38*	-5	0	-103	11	53*	62*
CCOc1ccc(C2C(C#N)=C(N)SC(N)=C2C#N)cc1OCC	126*	124	139	-25	/	132*	128*
CCOC(=O)c1[nH]c(C)c(C(=O)Nc2ccc(C)c(Cl)c2)c1C	28*	0	4	-1	2	6	7
COC(=O)CN1C(=S)N(c2ccc(OC)cc2)C(=O)/C1=C/c1ccc(OC)cc1	-1	5	5	-38	1	/	/
O=C(Cn1c(Cc2ccccc2)nc2ccccc21)NCc1ccc2c(c1)OCO2	61*	-1	1	-5	-14	10	16
COCCCNC(=O)c1cccs1	-2	-3	-3	1	-6	/	/
CCCc1cc(=O)oc2cc(OCC(=O)NCc3cccs3)ccc12	-1	8	5	-5	0	/	/
CCOc1cc(/C=C2\C(=O)ON=C2c2ccccc2)cc(Br)c1O	40*	6	5	9	12	137*	138*
Cc1[nH]c2ccccc2c1/C=N/NC(=S)NC(C)C	25*	11	15	29	31	39*	45*
CCc1c(C)sc2nc3c(C(=O)N4CCOCC4)cc(C(=O)c4cc(F)ccc4O)cn3c(=O)c12	5	-4	12	3	19	/	/
CCc1cc(=O)oc2cc3occ(C)c3cc12	-1	-9	-2	-3	-4	/	/
COc1ccccc1N=Nc1nc(-c2ccccc2)c(-c2ccccc2)[nH]1	25*	7	19	17	23	33*	42*
O=c1c(/C=C(\O)c2ccccc2)nc2ccccc2n1-c1ccccc1	119*	19	46*	-14	-4	86*	95*
O=C(c1cc2c(s1)CCCC2)N1CCN(CCO)CC1	/	5	5	2	-2	/	/
CCCCNc1nc2ccccc2n1CC(=O)Nc1c(C)cccc1CC	-1	5	7	3	5	/	/
CC(=O)c1sc2nsc(SCCN3CCCCC3)c2c1N	-8	2	1	-11	2	/	/
Cc1cc(NC(=O)c2cc(-c3ccccn3)nc3ccccc23)no1	0	-2	-2	1	-2	/	/
Cc1cccc(N(C)S(=O)(=O)c2c[nH]c3ccc([N+](=O)[O-])cc23)c1	1	3	-3	1	-3	/	/
O=[N+]([O-])c1ccc(/C=N/Nc2ncc(-c3ccccc3)cn2)cc1	/	12	-3	-17	3	/	/
SMILES	TPT1 inh	CSN inh	HNF4A DNA FP	SENP1 inh	Rpn11 inh	caTPT1 confirm	RNase T1 counter
N#C/C(=C\c1cc(O)c(O)c(O)c1)C(N)=O	33*	14	2	-21	20	27*	36*
Cc1ccccc1C(=O)N1CCN(c2ccc(NC(=O)c3ccccc3[N+](=O)[O-])cc2)CC1	-3	-4	0	0	-10	/	/
Oc1c(C=Nc2ccccc2)sc(=S)n1Cc1ccccc1	43*	15	24	-23	34	43*	59*
CCOC(=O)c1cc(C)sc1/N=C/C1C(=O)CC(C)(C)CC1=O	-1	3	0	-98	-4	/	/
O=C(Nc1cccc(NC(=O)c2cccc([N+](=O)[O-])c2)n1)c1cccc([N+](=O)[O-])c1	-3	3	-1	0	0	/	/
O=C(Oc1coc(CSc2ncccn2)cc1=O)c1ccccc1[N+](=O)[O-]	46*	0	-4	1	-4	6	10
COCCCNC1=C(C#N)C(=O)NC2(CCCC2)S1	/	-1	-5	-23	-8	/	/
Cc1nn(CC(C)C)c(Cl)c1C(=O)N(C)CC(=O)Nc1ccc(Cl)cc1	/	-2	0	2	-3	/	/
CCN1C(=O)C2(SC(NC(C)=O)=NN2C(C)=O)c2cc(C)ccc21 (centres undefined)	-1	3	1	3	-2	/	/
CSc1nsc(/C=C/Nc2ccc(C)cc2)c1C#N	31*	17	96	13	/	50*	59*
CCOc1ccccc1C(=O)Nc1nccs1	27*	4	-3	2	4	11	13
Cc1cn([C@H]2C[C@H](O)[C@@H](CNCc3ccc(-c4cc(Cl)ccc4C(F)(F)F)o3)O2)c(=O)[nH]c1=O	/	2	3	-3	-2	/	/
NC1=NC(=O)/C(=C/c2cc(Br)c(O)c(Br)c2)S1	37*	19	21	-20	5	49*	62*
CN1/C(=C\C(=O)COc2ccc3c(c2)OCO3)C(C)(C)c2ccccc21	32*	12	16	-9	31	34*	43*
N#CC1=C(N)SC(N)=C(C#N)C1c1cccc(Oc2ccccc2)c1	111*	39	136	-23	/	54*	69*
O=C1CC(=O)N(CCc2ccc(F)cc2)C(=O)N1	39*	13	11	-3	19	31*	40*
CC(=O)N1C(=O)C(=C2C=C(C)OC(C)=C2)c2ccccc21	27*	31	138	-33	/	72*	55*
Cn1cccc1/C=C1/SC(=S)N(CC(=O)O)C1=O	89*	50*	81*	-53	/	110*	120*
COC(=O)Cn1c(CN2CCN(c3ccc(F)cc3)CC2)nc2c1c(=O)n(C)c(=O)n2C	90*	-4	1	0	0	1	8
CCN1C(=O)[C@@H]2[C@@H]3CN(S(=O)(=O)c4ccc(C)cc4)[C@@H](c4cccc5ccccc45)[C@@H]3C(=O)C[C@@H]2C1=O	/	-2	-3	-29	-2	/	/
Cn1cccc1/C=C1\SC(=S)N(NC(=O)c2ccc(F)cc2)C1=O	97*	54*	91*	-85	/	111*	118*
COC(=O)/C(C#N)=C/c1ccc(OC(=O)c2ccccn2)cc1	27*	5	45*	-99	/	19	26*
CCN(CC)c1ccc2cc(-c3nnc(-c4ccccc4)o3)c(=O)oc2c1	117*	-79	-80	-24	1	122*	115*
